High-throughput results deposited in PubChem by several laboratories.
SENP1 inh: inhibitors of human SENP1 SUMO protease catalytic domain; Q9P0U3; recombinant SENP1 catalytic domain, CyPet-SUMO1-YPet FRET cleavage; inhibition, % at 10 µM; 0.21% of 360,000 active; AID 624204;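 active = inhibition at least 30% at 10 µM, raw YFP signal under a set limit, fluorescence ratio 0.5 to 1.5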;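 also: 0% = enzyme with DMSO and 100% = no enzyme wells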
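Test system: human SENP1 catalytic domain; medium: Tris pH 8 buffer plus EDTA, NaCl, BME, BSA, NP40, catalase; incubation: 50 min reaction at room temperature; technique: FRET, CFP and YFP emission; controls: no-enzyme low control and enzyme-plus-DMSO high control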
SENP8 block-1: SENP8 protease inhibition. inhibition, % at 10 µM. purified SENP8, Z-RLRGG-aminoluciferin cleavage, luminescence. AID 2540. 1.2% of 330,000 active; in the data active = inhibition above about 50%
UCH37 inh: inhibitors of human deubiquitinating enzyme UCH37 | Q9Y5K5 | purified proteasome/UCH37, Ub-AMC cleavage fluorescence | AID 588478 | inhibition, % (test concentration not listed) | 0.33% of 330,000 active;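 active = mean inhibition over replicate wells above about 20%, limit read from the data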;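 also: 0% = compound-free wells with enzyme and 100% = wells lacking proteasome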
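Reagent: Ub-AMC substrate; assay system: Proteasome-associated human UCH37 deubiquitinase; controls: no-proteasome and no-compound wells; read-out: % inhibition of Ub-AMC cleavage fluorescence; timing: 30 min preincubation with enzyme, 25 min cleavage at room temperature; signal: AMC fluorescence from Ub-AMC cleavage, excitation 355 nm, emission 460 nm; buffer or medium: Tris-HCl pH 7.4 plus ovalbumin, ATP-MgCl2, DTT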
SENP8 block-2: SENP8 (human) protease inhibition; 0.64% of 360,000 active; inhibition, % at 20 µM; Q96LD8; recombinant SENP8, Nedd8 substrate fluorescence; AID 602440; in the data active = inhibition mostly above about 40%, no sharp cut-off; inactive = mostly below about 27%
SENP6 block: inhibitors of human SENP6 protease. Q9GZR1. Recombinant SENP6 catalytic domain, aminoluciferin luminescence. inhibition, % at 10 µM. 1.8% of 330,000 active;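 active = inhibition above about 50% at the single tested dose, limit read from the data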;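 also: plate controls were DMSO wells with enzyme for no effect and DMSO wells lacking enzyme for full effect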
Target sequence (Q9GZR1 628-1112 limits assumed): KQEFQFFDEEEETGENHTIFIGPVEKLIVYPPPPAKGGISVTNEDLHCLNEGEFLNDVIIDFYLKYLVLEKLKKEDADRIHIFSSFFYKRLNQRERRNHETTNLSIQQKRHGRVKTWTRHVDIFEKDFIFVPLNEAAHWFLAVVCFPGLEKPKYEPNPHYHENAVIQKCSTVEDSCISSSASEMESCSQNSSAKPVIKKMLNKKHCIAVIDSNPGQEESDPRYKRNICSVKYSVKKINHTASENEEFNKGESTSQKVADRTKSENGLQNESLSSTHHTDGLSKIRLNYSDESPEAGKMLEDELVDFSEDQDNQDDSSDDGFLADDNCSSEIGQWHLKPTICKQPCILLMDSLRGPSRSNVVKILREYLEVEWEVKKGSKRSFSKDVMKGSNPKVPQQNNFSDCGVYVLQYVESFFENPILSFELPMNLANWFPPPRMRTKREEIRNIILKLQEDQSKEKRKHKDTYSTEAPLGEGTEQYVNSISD
SENP7 block: SENP7 protease inhibition; inhibition, % at 5 µM; recombinant SENP7, Z-RLRGG-aminoluciferin luminescence, 40 min; 1.5% of 330,000 active; AID 434973;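 active = inhibition above about 50% at the single test dose, limit read from the data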;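 also: plate controls were DMSO with enzyme for no effect and no enzyme buffer wells for full effect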
SENP8 inh conf: SENP8 (human) inhibition, single concentration confirmation. shares compounds with SENP8 block-2. purified SENP8, Nedd8-AMC/pro-Nedd8 cleavage fluorescence, 30 min. 15% of 1,400 active. inhibition, % at 25 µM; in the data active = inhibition mostly above about 39%, no sharp cut-off; inactive = mostly below about 34%
* hit, by the source's call; x = not tested or not shown. In the library only some 2.6% were active in any assay of this set; here they are far more common.

SMILES	SENP1 inh	SENP8 block-1	UCH37 inh	SENP8 block-2	SENP6 block	SENP7 block	SENP8 inh conf
CCN1CCN(c2ccc([N+](=O)[O-])c(Sc3nc4ccccc4[nH]3)c2)CC1	-1	0	10	41*	-10	8	18
Cc1ccc(-c2nc3ccccc3[nH]2)cn1	-1	5	-31	-379	48	43	x
CCOc1ccc(-c2c(C(=O)NN=C(C)c3cccnc3)nnn2-c2nonc2N)cc1	x	x	2	x	x	x	x
CC(Nc1cc(N2CCOCC2)ccc1[N+](=O)[O-])c1ccccc1 (stereo not drawn)	1	-4	3	20	-6	2	x
Cc1ccc(C(=O)OCC(=O)N2CCc3ccccc32)cc1	0	-23	0	32	5	31	x
COc1ccc(C=NOCC(=O)Nn2c(C)nc3ccccc3c2=O)cc1	x	x	4	x	x	x	x
OCc1ccccc1O[C@@H]1O[C@H](CO)[C@@H](O)[C@H](O)[C@H]1O	2	2	1	49*	-3	-3	3
O=c1c2ccccc2c(C=NCc2ccccn2)c(O)n1-c1ccccc1	-6	-5	-16	26*	17	-10	-14
CC1CCc2nc(NC(=O)Nc3ccc4c(c3)OCO4)sc2C1 (stereo not drawn)	3	2	4	42*	-8	2	9
Cc1ccc(-c2nc(NN=Cc3cccnc3)c3ccccc3n2)cc1	x	x	2	x	x	x	x
COc1ccc(CN(CCN(C)C)c2ccccn2)cc1	1	-3	-5	2	-20	-4	x
COCc1cc(=O)[nH]c(N=C(N)Nc2cccc(C)c2)n1	x	x	4	x	x	x	x
CN(C)Cc1cc(C(C)(C)C)cc(C(C)(C)C)c1O	0	8	0	18	2	2	x
O=C(COC(=O)c1ccc([N+](=O)[O-])o1)NC1CCS(=O)(=O)C1 (stereo not drawn)	1	3	25*	50*	-8	4	89*
O=C(N/N=C/CCc1ccccc1)c1ccccc1	1	-3	x	47*	-8	6	16
O=C1NCCCC1C(=O)NN=Cc1cc([N+](=O)[O-])ccc1O (stereo not drawn)	x	x	16	x	x	x	x
COc1ccc(NN=C(C#N)C(=N)N2CCOCC2)cc1	x	x	11	x	x	x	x
COc1ccc(CCNC2CC(=O)N(N(C)C)C2=O)cc1OC (stereo not drawn)	1	0	2	3	14	5	x
O=C(NN=Cc1cccs1)c1cccc(NC(=O)c2ccccc2Cl)c1	x	x	3	x	x	x	x
CN(C)c1ccc(C=NNC(=O)c2cnc3ccccc3c2)cc1	x	x	5	x	x	x	x
O=C(NN=Cc1ccc([N+](=O)[O-])o1)c1cn(-c2ccccc2)nc1-c1ccc(F)cc1	x	x	5	x	x	x	x
CCN(CC)CCn1c(N=Cc2cc(Br)ccc2O)nc2ccccc21	x	x	-2	x	x	x	x
COc1ccc(C=NNC(=O)c2ccccc2F)cc1COc1ccc(F)cc1F	x	x	0	x	x	x	x
Cc1ccc(-n2cnc(N)c2C(=O)c2cccc([N+](=O)[O-])c2)cc1	4	4	7	55*	-4	2	12
c1coc(-c2nnc(-c3ccco3)nn2)c1	26	55*	32*	87*	73*	11	70*
SMILES	SENP1 inh	SENP8 block-1	UCH37 inh	SENP8 block-2	SENP6 block	SENP7 block	SENP8 inh conf
O=[N+]([O-])c1ccc(S(=O)(=O)N2CCN(Cc3c[nH]c4ccccc34)CC2)cc1	6	5	1	59*	3	3	24
CC(=N/N=C1/NC(=O)CS1)c1cccs1	x	x	10	x	x	x	x
CCCNC(=O)CN(C)C(=O)c1n[nH]c2ccccc12	2	1	1	43*	-9	5	15
O=C(NN=Cc1ccc(Cl)s1)C1COc2ccccc2O1 (stereo not drawn)	x	x	3	x	x	x	x
COc1ccc(N2C(=O)[C@@H]3[C@H](C2=O)[C@H]2c4ccccc4C=CN2[C@@H]3C(=O)Nc2ccccc2)cc1	-26	-7	30*	44*	20	-4	80*
CN(C)C=Nc1nonc1N	1	-7	-2	45*	-19	-7	2
O=C1Nc2ccccc2C1=O	1	-4	3	44*	-16	4	14
O=C(O/N=C\c1ccc(N2CCCCC2)c([N+](=O)[O-])c1)c1ccc(Cl)cc1Cl	2	-19	x	49*	-12	-12	5
CC(C)n1c(O)c(/C=C2\C=Nc3ccccc32)sc1=Nc1ccccc1	-13	3	3	7	-2	2	x
Cc1cccc(NC(=O)c2ccccn2)c1C	3	-2	1	5	33	26	x
COc1ccc(N2Nc3n[nH]c(N)c3N2)cc1	3	-6	10	51*	19	16	10
CCOC(=O)NN=C(C)c1ccc(C)o1	x	x	0	x	x	x	x
CS(=O)(=O)Oc1ccc(Br)c2cccnc12	0	-9	3	22	-19	-6	x
C(=NNc1ccccc1)c1ccc(N2CCOCC2)cc1	x	x	-7	x	x	x	x
CC1(C)OC(c2ccccc2)=C/C(=C/C=N/NC(=O)c2ccncc2)O1	3	0	x	41*	-14	-5	24
CSc1nnc(C)c(/C=C/NOCc2ccc(Cl)cc2)n1	1	3	8	44*	25	7	40
CC(C)(C)C(=O)Nc1ccc(C(=O)NN=Cc2ccccc2OC(=O)c2ccccc2)cc1	x	x	0	x	x	x	x
O=C(NN=Cc1ccc(O)cc1)c1cncc(Br)c1	x	x	7	x	x	x	x
Cc1onc(-c2c(Cl)cccc2Cl)c1C(=O)N=S(C)(=O)c1ccccc1 (stereo not drawn)	2	-4	-1	41*	-7	2	8
CN(C)c1cccc2c1c(NC(=O)c1ccc(F)cc1)nn2C	-1	8	2	55*	0	8	15
Cc1ccc(C(=O)N2CCN(c3ccc([N+](=O)[O-])c(NCc4ccco4)c3)CC2)cc1	4	-5	6	48*	-10	6	14
O=C(O)c1cccc(-c2ccc(/C=c3/sc4nc5ccccc5n4c3=O)o2)c1	-35	3	x	-34	-5	6	x
CC1=NN(C(N)=S)C(=O)C1N=Nc1c(C)cc(C)cc1C (stereo not drawn)	4	-8	9	26	16	1	x
O=C(N/N=C\c1ccc([N+](=O)[O-])o1)c1cncc(Br)c1	1	14	x	66*	11	4	24
O=C(O)/C=C/C(=O)Nc1ccc(O)cc1	20	-4	5	81*	-10	-4	31
